The record followed here is ChEMBL document CHEMBL3739400, “Penicyclones A-E, Antibacterial Polyketides from the Deep-Sea-Derived Fungus Penicillium sp. F23-2” (J Nat Prod, 2015).

Assay [1] deals with Staphylococcus aureus. As to the kind of experiment: Antibacterial activity against Staphylococcus aureus ATCC 6538 assessed as growth inhibition after 24 hrs by broth microdilution method. Type of assay: functional. The settings on record: ATCC 6538, 24 h. An outline of the steps:
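Broth microdilution assay against Staphylococcus aureus, with penicillin G as the positive control.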

In assay [2] the test system is HEK293. Put plainly: Cytotoxicity against HEK293 cells assessed as reduction in cell viability by sulforhodamine B assay. The note with it: Homo sapiens. Type of assay: cell-based.
The subject of assay [3] is HeLa. As to the kind of experiment: Cytotoxicity against human HeLa cells assessed as reduction in cell viability by MTT assay. Type of assay: functional, cell-based. The procedure, abridged: (§1)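 Cytotoxicity was measured by MTT assay on HeLa (human cervical cancer) and BEL-7402 (human hepatocellular carcinoma) cell lines, with doxorubicin as the positive control.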
Assay [4] has as its system A549. As to the kind of experiment: Cytotoxicity against human A549 cells assessed as reduction in cell viability by sulforhodamine B assay. The format is functional, cell-based.
Assay [5] in a line: Cytotoxicity against human HCT116 cells assessed as reduction in cell viability by sulforhodamine B assay. The settings on record: HCT-116. Type of assay: functional, cell-based.
Assay [6] is described as follows: Cytotoxicity against human Bel7402 cells assessed as reduction in cell viability by MTT assay. Type of assay: functional, cell-based. The note with it: Bel-7402. The procedure, abridged:
as §1

Converted amounts (≈) assume the structure as drawn. Bounds are passed on as bounds.

For the compound `COC(=O)[C@H](C)CC[C@@]1(O)C(=O)C=C(C)[C@@H](O)[C@H]1O`, in assay [1], the MIC was determined as 0.9 µg/mL (≈ 3.31 µM). Further, the IC50 in assay [2], in assay [3], in assay [4], in assay [5] and in assay [6] was greater than 50 µM each time.

For the compound `CC1=CC(=O)[C@](O)(CC[C@@H](C)C(=O)O)[C@H](O)[C@@H]1O`, the MIC in assay [1] turned out to be 1 µg/mL (≈ 3.87 µM). The IC50 in assay [2], in assay [3], in assay [4], in assay [5] and in assay [6] was greater than 50 µM throughout.

For the compound `CC1=CC(=O)[C@]2(C/C=C(\C)CCC(=O)O)O[C@@H]2[C@@H]1O`, the MIC in assay [1] came to 0.5 µg/mL (≈ 1.88 µM). Besides, the IC50 in assay [2], in assay [3], in assay [4], in assay [5] and in assay [6] was greater than 50 µM each time.

Consider `CC1=CC(=O)[C@]2(CC/C(C)=C/CC(=O)O)O[C@@H]2[C@@H]1O`, for which the MIC in assay [1] was determined as 0.8 µg/mL (≈ 3 µM). In addition, the IC50 in assay [2], in assay [3], in assay [4], in assay [5] and in assay [6] was greater than 50 µM in each case.

In the case of `CC1=CC(=O)[C@]2(CC[C@@H](C)C(=O)O2)[C@H](O)[C@@H]1O`, the MIC in assay [1] worked out at 0.3 µg/mL (≈ 1.25 µM). The IC50 in assay [2], in assay [3], in assay [4], in assay [5] and in assay [6] was greater than 50 µM each time.
